Data from ChEMBL document CHEMBL4196006, “Aryl thiosemicarbazones for the treatment of trypanosomatidic infections” (Eur J Med Chem, 2018).
Activity calls are given as the source filed them. The rule behind the calls is not given here.

Tests used:
[1] = biological target: CYP2C9 (Homo sapiens, UniProt P11712); assay: Inhibition of human microsomal CYP2C9 expressed in baculovirus infected BTI-TN-5B1-4 cells at 10 uM incubated for 30 mins by luciferase assay relative to control; assay type: ADME
How it was run: (§1)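 CYP1A2, 2C9, 2C19, 2D6 and 3A4 in microsomes from baculovirus-infected insect cells, each with a P450-Glo luminogenic substrate. Inhibition read as loss of light; single-point at 10 μM, triplicate.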

[2] = tested on: Trypanosoma brucei; assay: Antitrypanosomal activity against Trypanosoma brucei Lister 427 bloodstream form after 72 hrs by resazurin dye-based assay; assay type: functional, organism-based; settings: Lister 427, 72 h
[3] = tested on: Trypanosoma cruzi; assay: Antitrypanosomal activity against Trypanosoma cruzi amastigote form infected in human U2OS cells assessed as parasite growth inhibition at 50 uM after 72 hrs relative to control; assay type: functional; settings: read-out: GI
How it was run: (§2)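 U2OS monolayers grown for 24 h, then infected with tissue-derived trypomastigotes of T. cruzi Y strain. Compounds were added 24 h after infection at 50 μM (single-point) or in dose-response, with 72 h exposure. Plates were fixed, stained and analysed by high-content imaging; activity was normalized to infected and non-infected controls. Means of at least two experiments; benznidazole as reference.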

[4] = tested on: Trypanosoma brucei; assay: Potentiation of methotrexate-induced antitrypanosomal activity against Trypanosoma brucei Lister 427 bloodstream form at 10 uM after 72 hrs by resazurin dye-based assay relative to control; assay type: functional
[5] = biological target: T1, Pteridine reductase 1 (Leishmania major) (UniProt Q01782); assay: Inhibition of Leishmania major PTR1 at 50 uM using H2B as substrate in presence of NADPH by photometric analysis relative to control
T1 sequence (whole entry): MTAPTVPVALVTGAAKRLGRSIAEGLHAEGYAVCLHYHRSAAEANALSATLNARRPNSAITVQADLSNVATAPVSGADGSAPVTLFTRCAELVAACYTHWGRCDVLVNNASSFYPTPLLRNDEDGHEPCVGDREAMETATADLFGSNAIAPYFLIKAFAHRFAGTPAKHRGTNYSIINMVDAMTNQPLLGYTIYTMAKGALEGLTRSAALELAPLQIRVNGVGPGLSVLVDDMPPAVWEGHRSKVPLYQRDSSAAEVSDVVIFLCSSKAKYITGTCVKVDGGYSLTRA

[6] = biological target: CYP2C19 (Homo sapiens, UniProt P33261); assay: Inhibition of human microsomal CYP2C19 expressed in baculovirus infected BTI-TN-5B1-4 cells at 10 uM incubated for 30 mins by luciferase assay relative to control; assay type: ADME; how it was run: as §1
[7] = tested on: Trypanosoma brucei; assay: Potentiation of methotrexate-induced antitrypanosomal activity against Trypanosoma brucei Lister 427 bloodstream form assessed as combination index at EC50 after 72 hrs by resazurin dye-based assay; assay type: functional
[8] = biological target: CYP3A4 (Homo sapiens, UniProt P08684); assay: Inhibition of human microsomal CYP3A4 expressed in baculovirus infected BTI-TN-5B1-4 cells at 10 uM incubated for 30 mins by luciferase assay relative to control; assay type: ADME; how it was run: as §1
[9] = tested on: Trypanosoma brucei; assay: Antitrypanosomal activity against Trypanosoma brucei Lister 427 bloodstream form after 72 hrs by SYBR Green assay; assay type: functional, organism-based; settings: Lister 427, 72 h
[10] = Selectivity index, ratio of CC50 for human A549 cells to EC50 for Trypanosoma brucei Lister 427 bloodstream form; assay type: toxicity; settings: read-out: Ratio CC50/EC50
How it was run: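 Selectivity index = CC50 in the human host or cytotoxicity cell line divided by parasite EC50.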

[11] = biological target: CYP2D6 (Homo sapiens, UniProt P10635); assay: Inhibition of human microsomal CYP2D6 expressed in baculovirus infected BTI-TN-5B1-4 cells at 10 uM incubated for 30 mins by luciferase assay relative to control; assay type: ADME; how it was run: as §1
[12] = tested on: Leishmania infantum; assay: Antileishmanial activity against Leishmania infantum amastigote form assessed as parasite growth inhibition at 50 uM after 72 hrs by steady-Glo reagent based assay relative to control; assay type: functional
How it was run: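 Intramacrophage L. infantum amastigotes in THP-1-derived macrophages, tested at 50 μM or in dose-response. Plates held 72 h at 37 °C, 5% CO2. Medium was replaced by PBS, macrophages lysed, and parasites read by Steady-Glo luminescence. High-content imaging gave host cell number, infection ratio (infected/total cells) and parasites per infected cell. Values are means of at least two independent experiments.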

[13] = biological target: T2, Pteridine reductase, putative (Trypanosoma brucei) (UniProt Q581W1); assay: Inhibition of Trypanosoma brucei PTR1 at 50 uM using H2B as substrate in presence of NADPH by photometric analysis relative to control
T2 sequence (whole entry): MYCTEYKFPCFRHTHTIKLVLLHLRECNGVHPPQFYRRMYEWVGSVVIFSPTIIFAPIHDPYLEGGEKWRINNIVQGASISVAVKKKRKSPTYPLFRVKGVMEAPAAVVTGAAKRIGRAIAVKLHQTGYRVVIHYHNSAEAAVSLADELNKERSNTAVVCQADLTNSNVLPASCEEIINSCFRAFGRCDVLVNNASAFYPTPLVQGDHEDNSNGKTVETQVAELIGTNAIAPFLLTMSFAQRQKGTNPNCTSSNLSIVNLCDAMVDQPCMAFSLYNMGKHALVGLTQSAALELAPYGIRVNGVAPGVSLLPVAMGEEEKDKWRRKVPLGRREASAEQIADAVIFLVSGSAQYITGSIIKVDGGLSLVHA

[14] = tested on: Trypanosoma cruzi; assay: Antitrypanosomal activity against Trypanosoma cruzi amastigote form infected in human U2OS cells assessed as parasite growth inhibition after 72 hrs; assay type: functional, organism-based; how it was run: as §2
[15] = Cytotoxicity against human U2OS cells assessed as viable cells at 50 uM after 72 hrs by MTT assay relative to control; assay type: cell-based; settings: read-out: Activity
[16] = tested on: Trypanosoma brucei; assay: Antitrypanosomal activity against Trypanosoma brucei Lister 427 bloodstream form assessed as parasite growth inhibition at 50 uM after 72 hrs by SYBR Green assay relative to control; assay type: functional; settings: Lister 427, 72 h, read-out: GI
[17] = biological target: Aurora kinase B (Homo sapiens, UniProt Q96GD4); assay: Inhibition of recombinant full-length human aurora B kinase expressed in baculovirus system at 10 uM using MBP as substrate incubated for 45 mins by ADP-glo kinase assay; settings: probe MBP
How it was run: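 Aurora B activity measured as ADP formation via coupled luciferase ADP-Glo luminescence; single-point at 10 μM, triplicate.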

[18] = tested on: Trypanosoma brucei; assay: Potentiation of methotrexate-induced antitrypanosomal activity against Trypanosoma brucei Lister 427 bloodstream form assessed as dose reduction index for compound at EC50 after 72 hrs by resazurin dye-based assay; assay type: functional
[19] = Cytotoxicity against human A549 cells assessed as growth inhibition at 10 uM after 48 hrs by CellTiter-Glo assay relative to control; values are per cent of control; settings: A549 cells
[20] = Cytotoxicity against human THP1 cells assessed as viable cells at 100 uM after 72 hrs by MTT assay relative to control; assay type: cell-based, THP-1; settings: read-out: Activity
How it was run: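 THP-1-derived macrophages exposed to compounds for 72 h, tested at 100 μM or in dose-response; viability read by MTT colorimetric assay.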

[21] = tested on: Trypanosoma brucei; assay: Antitrypanosomal activity against Trypanosoma brucei Lister 427 bloodstream form at 10 uM after 72 hrs by resazurin dye-based assay relative to control; assay type: functional
[22] = Cytotoxicity against human WI38 cells assessed as growth inhibition at 10 uM after 48 hrs by CellTiter-Glo assay relative to control; values are per cent of control; settings: WI38 cells

CYP2C9, sequence (P11712 whole entry): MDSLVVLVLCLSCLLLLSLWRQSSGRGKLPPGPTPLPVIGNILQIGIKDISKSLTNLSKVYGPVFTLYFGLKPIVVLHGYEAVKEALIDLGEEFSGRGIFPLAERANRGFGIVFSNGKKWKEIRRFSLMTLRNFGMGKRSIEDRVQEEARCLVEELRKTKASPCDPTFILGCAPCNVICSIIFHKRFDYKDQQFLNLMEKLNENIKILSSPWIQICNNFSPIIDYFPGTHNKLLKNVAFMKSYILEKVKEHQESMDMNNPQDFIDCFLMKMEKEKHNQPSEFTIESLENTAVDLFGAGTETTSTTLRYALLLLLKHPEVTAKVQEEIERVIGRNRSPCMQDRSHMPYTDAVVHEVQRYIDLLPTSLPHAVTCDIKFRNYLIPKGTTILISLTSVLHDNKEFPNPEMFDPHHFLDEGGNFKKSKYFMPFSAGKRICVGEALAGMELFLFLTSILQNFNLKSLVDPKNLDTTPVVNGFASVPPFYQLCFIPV
CYP3A4, sequence (P08684 whole entry): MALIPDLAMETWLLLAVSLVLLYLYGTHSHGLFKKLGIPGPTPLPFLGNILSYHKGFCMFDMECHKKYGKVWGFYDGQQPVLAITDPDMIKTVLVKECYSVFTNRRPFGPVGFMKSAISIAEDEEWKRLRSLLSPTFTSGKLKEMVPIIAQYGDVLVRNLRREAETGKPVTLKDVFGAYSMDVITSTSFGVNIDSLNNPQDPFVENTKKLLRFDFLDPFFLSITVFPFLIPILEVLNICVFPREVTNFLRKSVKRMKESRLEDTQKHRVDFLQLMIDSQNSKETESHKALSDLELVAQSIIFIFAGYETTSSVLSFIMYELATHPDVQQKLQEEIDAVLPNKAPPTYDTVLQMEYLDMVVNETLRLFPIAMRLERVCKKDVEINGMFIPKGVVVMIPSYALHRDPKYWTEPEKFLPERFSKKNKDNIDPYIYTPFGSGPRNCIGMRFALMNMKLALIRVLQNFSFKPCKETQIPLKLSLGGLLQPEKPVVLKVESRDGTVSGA
CYP2C19, sequence (P33261 whole entry): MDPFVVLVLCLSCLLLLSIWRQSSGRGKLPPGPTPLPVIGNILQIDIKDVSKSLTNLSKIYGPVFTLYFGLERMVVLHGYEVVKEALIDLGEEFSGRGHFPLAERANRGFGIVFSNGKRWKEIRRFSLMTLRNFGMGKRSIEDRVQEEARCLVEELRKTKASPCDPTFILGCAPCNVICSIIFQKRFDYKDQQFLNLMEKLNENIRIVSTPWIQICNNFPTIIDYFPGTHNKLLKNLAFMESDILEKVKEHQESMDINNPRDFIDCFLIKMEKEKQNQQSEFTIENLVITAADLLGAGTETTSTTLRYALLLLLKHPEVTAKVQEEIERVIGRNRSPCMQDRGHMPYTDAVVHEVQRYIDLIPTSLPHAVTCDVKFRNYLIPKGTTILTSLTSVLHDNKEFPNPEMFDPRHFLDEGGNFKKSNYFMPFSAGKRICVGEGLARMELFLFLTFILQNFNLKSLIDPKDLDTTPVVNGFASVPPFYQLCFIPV
Aurora kinase B, sequence (Q96GD4 whole entry): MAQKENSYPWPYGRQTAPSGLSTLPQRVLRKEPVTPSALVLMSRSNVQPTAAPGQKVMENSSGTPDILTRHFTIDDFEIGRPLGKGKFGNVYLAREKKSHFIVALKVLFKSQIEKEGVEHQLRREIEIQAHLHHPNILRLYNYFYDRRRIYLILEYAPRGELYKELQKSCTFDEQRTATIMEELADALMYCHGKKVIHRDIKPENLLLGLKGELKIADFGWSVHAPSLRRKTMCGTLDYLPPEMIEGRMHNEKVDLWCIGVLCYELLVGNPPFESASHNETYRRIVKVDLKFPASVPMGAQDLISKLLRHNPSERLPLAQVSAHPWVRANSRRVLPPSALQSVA
CYP2D6, sequence (P10635 whole entry): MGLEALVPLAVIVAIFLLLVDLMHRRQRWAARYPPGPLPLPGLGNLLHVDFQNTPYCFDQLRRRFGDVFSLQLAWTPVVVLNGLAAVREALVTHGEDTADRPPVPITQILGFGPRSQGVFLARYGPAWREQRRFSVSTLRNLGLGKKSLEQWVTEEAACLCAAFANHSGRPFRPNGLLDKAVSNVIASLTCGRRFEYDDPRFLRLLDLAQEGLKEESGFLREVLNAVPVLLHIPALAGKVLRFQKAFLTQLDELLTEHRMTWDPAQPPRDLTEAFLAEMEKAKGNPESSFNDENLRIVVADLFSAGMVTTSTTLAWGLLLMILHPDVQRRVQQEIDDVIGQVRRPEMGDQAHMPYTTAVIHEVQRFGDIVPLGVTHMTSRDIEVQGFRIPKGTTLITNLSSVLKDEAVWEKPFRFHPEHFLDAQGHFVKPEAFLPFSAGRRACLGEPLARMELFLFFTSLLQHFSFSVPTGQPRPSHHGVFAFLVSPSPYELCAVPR

| inhibition at 0.5 h, 10 µM [1] [%] | EC50 [2] [µM] | inhibition [5] [%] | inhibition at 0.5 h, 10 µM [6] [%] | inhibition at 0.5 h, 10 µM [8] [%] | EC50 [9] [µM] | inhibition at 0.5 h, 10 µM [11] [%] | inhibition [13] [%] | EC50 [14] [µM] | inhibition at 0.75 h, 10 µM [17] [%] | SMILES | inhibition of growth at 50 µM [3] [%] | Activity [4] [%] | CI [7] | selectivity ratio [10] | viability at 72 h, 50 µM [15] [%] | inhibition of growth at 50 µM [16] [%] | Activity_index [18] | cell growth (% of control) at 48 h, 10 µM [19] [%] | viability at 72 h, 100 µM [20] [%] | Activity [21] [%] | other results |
| --- | --- | --- | --- | --- | --- | --- | --- | --- | --- | --- | --- | --- | --- | --- | --- | --- | --- | --- | --- | --- | --- |
| 18.9 | 0.44 | 0.59 | 10.4 | 10.6 | 2.31 | 39.3 | 0.36 | 1.31 | -6.24 | NC(=S)N/N=C/c1ccc(OCc2ccc(Cl)c(Cl)c2)cc1 | 80.5 | 99.67 | 0.41 | 8 | 65.5 | 100 | 3.84 | 72.5 | 38.8 | 99.83 | inhibition of growth at 50 µM ([12]; read-out: GI): 80.5%; cell growth (% of control) at 48 h, 10 µM [22]: 89.4% |
| 56.8 | 4.72 | 4.76 | 22.2 | -2.53 | 7.45 | 29.2 | 3.09 | 29.5 | -2.55 | COc1ccc(-c2cccc(/C=N/NC(N)=S)c2)cc1OC | 82.4 | 99.67 | 0.28 | 7 | 26.7 | 93.9 | 7.94 | 90.5 | 40.9 | 98.83 | growth inhibition (GI) [12]: inactive; cell growth (% of control) at 48 h, 10 µM [22]: 106% |
